Laboratory results reported in ChEMBL document CHEMBL3632601, “Actinoramide A Identified as a Potent Antimalarial from Titration-Based Screening of Marine Natural Product Extracts” (J Nat Prod, 2015).
Active and inactive are the calls of the source. The calls are words filed in the database; no cut-off is given here.

What was measured:
Plasmodium falciparum [1] = assay: Antiplasmodial activity against Plasmodium falciparum GB4 after 72 hrs by SYBR green DNA-staining parasite viability assay; assay type: functional, organism-based
Summary of the method: (§1)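 Intra-erythrocytic P. falciparum growth in 1536-well format. Infected RBCs at 0.3% parasitemia and 2.5% hematocrit (final) were exposed to compound at 37 °C, 5% CO2, for 72 h. Lysis buffer was added (Tris-HCl, EDTA, saponin, Triton X-100, SYBR Green I), followed by overnight incubation in the dark at 22–24 °C. Fluorescence read at 485/535 nm. Artemisinin and mefloquine served as positive controls, DMSO as negative. EC50 from curve fits, duplicate titrations.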

HepG2 = assay: Cytotoxicity against human HepG2 cells after 72 hrs by CellTiter-Glo assay; settings: hepg2, 72 h
Plasmodium falciparum [2] = assay: Antiplasmodial activity against Plasmodium falciparum 7G8 after 72 hrs by SYBR green DNA-staining parasite viability assay; assay type: functional, organism-based; summary of the method: as §1
Plasmodium falciparum [3] = assay: Antiplasmodial activity against Plasmodium falciparum Dd2 after 72 hrs by SYBR green DNA-staining parasite viability assay; assay type: functional, organism-based; summary of the method: as §1
Plasmodium falciparum [4] = assay: Antiplasmodial activity against Plasmodium falciparum HB3 after 72 hrs by SYBR green DNA-staining parasite viability assay; assay type: functional, organism-based; summary of the method: as §1
Plasmodium falciparum [5] = assay: Antiplasmodial activity against Plasmodium falciparum cp250 after 72 hrs by SYBR green DNA-staining parasite viability assay; assay type: functional, organism-based; summary of the method: as §1
HEK293 = assay: Cytotoxicity against human HEK293 cells after 72 hrs by CellTiter-Glo assay; settings: hek293, 72 h
Jurkat = assay: Cytotoxicity against human Jurkat cells after 72 hrs by SYBR Green viability assay; assay type: cell-based
Plasmodium falciparum [6] = assay: Inhibition of aspartyl protease activity of plasmepsin in Plasmodium falciparum extracts using EDANSCOCH2CH2CO-ALERMFLSFP-Dap(DABCYL)OH as substrate after 15 mins by fluorescence assay
Summary of the method: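 Saponin-treated, RBC-depleted P. falciparum extract (plasmepsin pellet, 0.16% final) in 100 mM sodium acetate pH 5.0, 20% glycerol. Compound pin-transferred, then 15 min preincubation with enzyme. EDANS-DABCYL Plasmepsin II substrate added at 5 or 10 μM final, under KM conditions. Fluorescence (ex 336/em 490 nm) read over 3 h. EC50 calculated from plotted data.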

Row | inhibition (Plasmodium falciparum [6]) | SMILES | Activity (Plasmodium falciparum [1]) | Activity (HepG2) | Activity (Plasmodium falciparum [2]) | Activity (Plasmodium falciparum [3]) | Activity (Plasmodium falciparum [4]) | Activity (Plasmodium falciparum [5]) | Activity (HEK293) | EC50 (Jurkat) [µM] | EC50 (Plasmodium falciparum [1]; GB4, 72 h) [µM] | EC50 (Plasmodium falciparum [2]; 7G8, 72 h) [µM] | EC50 (Plasmodium falciparum [3]; Dd2, 72 h) [µM] | EC50 (Plasmodium falciparum [4]; HB3, 72 h) [µM] | EC50 (Plasmodium falciparum [5]; cp250, 72 h) [µM]
1 |  | COCC(=O)N[C@@H](C(=O)N1NCCC[C@H]1C(=O)N[C@@H](Cc1ccccc1)[C@@H](O)[C@H](C)C(=O)N[C@H]1CCN(C(C)=O)C1=O)[C@H](O)C(C)C | Active | Non-toxic | Active | Active | Active | Active | Non-toxic |  |  |  |  |  | 
2 |  | COCC(=O)N[C@@H](C(=O)N1NCCC[C@H]1C(=O)N[C@@H](Cc1ccccc1)[C@@H](O)[C@H](C)C(=O)N[C@H]1CCNC1=O)[C@H](O)C(C)C | Active | Non-toxic | Active | Active | Active | Active | Non-toxic |  |  |  |  |  | 
3 |  | COCC(=O)N[C@@H](C(=O)N1NCCC[C@H]1C(=O)N[C@@H](Cc1ccccc1)[C@@H](O)[C@H](C)C(=O)N[C@@H]1CCN(C(N)=O)C1=O)[C@H](O)C(C)C | Active | Non-toxic | Active | Active | Active | Active | Non-toxic |  |  |  |  |  | 
4 |  | COCC(=O)N[C@@H](C(=O)N1NCCC[C@H]1C(=O)N[C@@H](Cc1ccccc1)[C@@H](O)[C@H](C)C(=O)NC1CNC(=O)NC1=O)[C@H](O)C(C)C (some centres not stated) | inactive | Non-toxic | inactive | inactive | inactive | inactive | Non-toxic |  |  |  |  |  | 
5 | inactive | COCC(=O)N[C@@H](C(=O)N1NCCC[C@H]1C(=O)N[C@@H](Cc1ccccc1)[C@@H](O)[C@H](C)C(=O)N[C@H]1CCN(C(N)=O)C1=O)[C@H](O)C(C)C |  | Non-toxic |  |  |  |  | Non-toxic | 90 | 0.2 | 0.2 | 0.2 | 0.2 | 0.2
6 |  | COCC(=O)N[C@@H](C(=O)N1N=CCC[C@H]1C(=O)N[C@@H](Cc1ccccc1)[C@@H](O)[C@H](C)C(=O)N[C@H]1CCN(C(N)=O)C1=O)[C@H](O)C(C)C | Active | Non-toxic | Active | Active | Active | Active | Non-toxic |  |  |  |  |  | 
7 |  | COCC(=O)N[C@@H](C(=O)N1NCCC[C@H]1C(=O)N[C@@H](Cc1ccccc1)[C@@H](O)[C@H](C)C(=O)N[C@H]1CCC(=O)NC1=O)[C@H](O)C(C)C |  | Non-toxic |  |  |  |  | Non-toxic | 30 |  |  |  |  | 
